Test results as given in the EternaBench riboswitch data.

Tested on: MS2 coat protein
Test: apparent Kd, MS2 coat protein; higher = weaker binding; RNA-MaP array; FMN 200 µM where present
Outline: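 In 100 mM Tris-HCl pH 7.5, 80 mM KCl, 4 mM MgCl2, BSA, DTT, yeast tRNA and Tween-20, SNAP-549-labelled MS2 coat protein was titrated from 0.7 or 1.5 nM, doubling to 3 µM, over designs transcribed by stalled E. coli RNA polymerase on Illumina sequencing-chip clusters. This was done first without ligand, then with ligand held constant. After green signal was normalised to red-channel RNA signal and control-cluster median Fmax, the apparent Kd was taken as the median of filtered per-cluster binding-curve fits.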

[1] = designed as: ON switch for flavin mononucleotide, no ligand
[2] = ligand present: flavin mononucleotide, designed as: ON switch for flavin mononucleotide
[3] = designed as: OFF switch for flavin mononucleotide, no ligand
[4] = ligand present: flavin mononucleotide, designed as: OFF switch for flavin mononucleotide

Row | Sequence | apparent Kd [1] | apparent Kd [2] | apparent Kd [3] | apparent Kd [4]
1 | AAUUGGAUCCAGAAGGCAUGGACGACCCGUCACAUUAACAUGAGGAUCACCCAUGUGAAAACACAUGAGGAUAUGGAUCCUAAA | 28.7 nM | 7.44 nM |  | 
2 | CUGCUCCGUGUAGGAUAUGCAUACUCCCAUUAUGCAGAAGGACAUGAGGAUCACCCAUGUAUGUUAUUAUCACGUGUUGCGUAC |  |  | 25.7 nM | 92.2 nM
3 | UUGUUGUGAGGAUAUCCAAUAUAUGACAUGAGGAUCACCCAUGUUUCCACUCGUACCUCCGGAGAAGGCACUUAUU |  |  | 31.7 nM | 28.7 nM
4 | GCAGCGACUGCAGGAUAUCAGCACGUGUAGUGCUGAGAAGGGCACAUGAGGAUCACCCAUGUGAUCAAUUAAUAGUCAUGCUGC |  |  | 7.23 nM | 15.9 nM
5 | GUAGCAUAAUCAGGAUAUUCAGCGAAUAGAUUGACAUGAGGAUCACCCAUGUGGCGAAAGCCUCGGGAGAAGGGAUAAUGCUAC | 399 nM | 76.8 nM |  | 
6 | GGUAAAUAAAGAGUACUGUUUUGAACAUGAGGAUCACCCAUGUAGGAUAUGCGAGUUUUGAAUUUGCAGAAGGACAUUUUUAGC |  |  | 19.6 nM | 20.4 nM
7 | AUAAUCACAUGAGGAUCACCCAUGUACCGAGCUAAAGCUACAUAGGAUAUGACAAGUAUAGCUUGUCAGAAGGGUGAGUCUCGC | 46.3 nM | 67.1 nM |  | 
8 | CAAUUUAUAACAGGAUAUGUAAUACAAUAGUUAAUAGAAGGGUUUAAUACAUGAGGAUCACCCAUGUCAUGUGUCAUAAUUACC |  |  | 33 nM | 26 nM
9 | AUUUAGUCAGGAUAUACAUGAGGAUCACCCAUGUAAACUUUUAGUUUAAUUUGAAUGUGUAGAAGGGACAUUUU |  |  | 28.8 nM | 29.8 nM
10 | AAUGGCUGAGGAUAUACACUCACGUCUAAAAGGUUCAAAUGACAUGAGGAUCACCCAUGUAGAAGGCAGCCCGA |  |  |  | 50.2 nM
11 | GCGUAUUACGCAGGAUAUCCUUAUAUACAUGAGGAUCACCCAUGUUUUUUCGGAGAAGGGCGUAUGGGAUUUAAGAAUCAACAA | 11.2 nM | 4.31 nM |  | 
12 | AAGGAGUUAGGAUAUGCUGCUCGUCACUUGCGUGAUGAGUAGCAGAAGGGACAUGAGGAUCACCCAUGUAAAAA |  |  | 45.3 nM | 21.2 nM
13 | AGAAAACGAGGAUAUACGUGCAUAUUCUCGCCCAAUGGGCAACAUGAGGAUCACCCAUGUAGAAGGCGUAAAGA |  |  | 37.4 nM | 71.7 nM
14 | UUGUUGUGUGUAGGAUAUGCAUAUUAUUAUUAUGCAGAAGGACAUGAGGAUCACCCAUGUGUAUUAUUAUUAUAUAUUAUAUAU |  |  | 24.6 nM | 38 nM
15 | AGCUAGAGAGGAUAUACGUAGGAAAAAAAAGUCUGAUCCCUACAUGAGGAUCACCCAUGUAGAAGGCUCUGGCA |  |  | 91.5 nM | 81.8 nM
16 | ACGGCAGUCGAAGGAUAUGGUUACAUGAGGAUCACCCAUGUCUAGGUUCUUAAAUAGUAUAAUUUCCAGAAGGUCGAAGGCCUA |  |  | 29.4 nM | 35.5 nM
17 | CACCGUUACAGAGGAUAUCGUACAUGAGGAUCACCCAUGUAAUAAAUGAGAAUUUCGGAUGUAUGCGAGAAGGCUGGAAUCGGC |  |  | 28.5 nM | 36.1 nM
18 | AGACAUGUCCGAGGAUAUCUGGAAACAUUUUCAAGAGAAGGCGGACAUGAGGAUCACCCAUGUCUCUCCUCAUCAAAUCCAAGU |  |  | 7.98 nM | 44.6 nM
19 | GUUAUUGACAAGAAGGCAAACAUGAGGAUCACCCAUGUUCUACAUGUAUAUUGAGGAUAUUGCCAAUACAUGAGGAUCACCCAG |  |  | 45 nM | 53.3 nM
20 | CCGGCUGCUGUGAGGAUAUGCCUGUGGGUGCGUGGGUAGAAGGCACAUGAGGAUCACCCAUGUCCUGCGGGCCC |  |  | 123 nM | 81.8 nM
21 | GAGUAGUUGAAAGGAUAUCGAUUGUUAUAGAAUCGAGAAGGUUCUAACAUGAGGAUCACCCAUGUAGGACUAUUCCUGUGUAUC | 12.9 nM | 11 nM |  | 
